{"data": "Experimental data from different studies", "SLCO1B3": "Solute carrier organic anion transporter family member 1B3 (SLCO1B3, Homo sapiens, UniProt Q9NPD5)", "note": "Lines come from different studies, so protocols differ."}
{"SMILES": "COc1cc(C(=O)NC2CCN(C)CC2)c(F)cc1Nc1ncc(C(F)(F)F)c(Oc2cccc3c2C(=O)N(C)C3)n1", "test system": "human, plasma", "conditions": "oral, 200 mg, multiple doses, once daily, patients", "measurement": "CL/F", "value": "160 mL/min"}
{"SMILES": "c1cnc2ccc(Nc3nc(NC4CC4)c4nc[nH]c4n3)cc2c1", "test system": "human, plasma", "conditions": "oral, 50 mg/m², patients", "measurement": "CL/F", "value": "3180 mL/min"}
{"SMILES": "CN(C(=O)n1cnc(-c2ccc[n+]([O-])c2)c1)C1CCCCC1", "tested on": "SLCO1B3", "assay": "transporter uptake, inhibitor", "test system": "HEK293", "conditions": "1 µg/mL", "measurement": "inhibition", "value": "11%"}
{"SMILES": "Oc1ccc(-c2nc(N3CCC(c4ccccn4)C3)c3ccccc3n2)cc1 (centres unmarked)", "assay": "metabolic stability", "test system": "human, liver microsomes", "measurement": "microsomal CLint", "value": "99 µL/min/mg"}
{"SMILES": "COc1ccnc(-c2nc3ccccn3c2N(C)c2ccc(F)cc2)c1", "assay": "metabolic stability", "test system": "rat, hepatocytes", "measurement": "hepatocyte CLint", "value": "> 300 µL/min/10⁶ cells"}
{"SMILES": "Cc1ccc(C(=O)N(CCCN)[C@@H](c2oc3cc(Cl)ccc3c(=O)c2Cc2ccccc2)C(C)C)cc1", "test system": "human, plasma", "conditions": "intravenous, 4 mg/m², single dose, patients, infusion", "measurement": "clearance", "value": "24.8 mL/min"}
{"SMILES": "O=C(O[C@H]1[C@@H]2C=CO[C@@H](O[C@@H]3O[C@H](CO)[C@@H](O)[C@H](O)[C@H]3O)[C@@H]2[C@@]2(CO)O[C@@H]12)c1ccc(O)cc1", "tested on": "SLCO1B3", "assay": "transporter uptake, substrate", "test system": "HEK293", "conditions": "5 min", "measurement": "Km", "value": "502 µM"}
{"SMILES": "Fc1ccc(Nc2c(Cn3cccn3)nc3ccccn23)cc1", "assay": "metabolic stability", "test system": "rat, hepatocytes", "measurement": "hepatocyte CLint", "value": "51 µL/min/10⁶ cells"}
{"SMILES": "C[C@H]1C[C@H]2[C@@H]3CCC4=CC(=O)C=C[C@]4(C)[C@@]3(Cl)[C@@H](O)C[C@]2(C)[C@@]1(O)C(=O)CO", "tested on": "SLCO1B3", "assay": "transporter uptake, inhibitor", "measurement": "IC50", "value": "1.4 µM"}
{"SMILES": "COc1cccnc1-c1nc2ccccn2c1Nc1ccc(F)cc1", "assay": "metabolic stability", "test system": "rat, hepatocytes", "measurement": "hepatocyte CLint", "value": "29 µL/min/10⁶ cells"}
{"SMILES": "CN(CCC(=O)O)C(=O)c1ccc2c(c1)CC[C@@H]1[C@@H]2CC[C@]2(C)C(c3cncc(F)c3)=CC[C@@H]12", "tested on": "SLCO1B3", "assay": "transporter uptake, inhibitor", "measurement": "IC50", "value": "41 µM"}
